Data taken from ChEMBL document CHEMBL1133473, “Synthesis and antiviral activity of 4-benzyl pyridinone derivatives as potent and selective non-nucleoside human immunodeficiency virus type 1 reverse transcriptase inhibitors” (J Med Chem, 2000).
pIC50: −log10 of the molar value. Values joined by “and” are separate entries in the source; they are usually repeats but may differ in a detail not shown here. Equal values may be shown once.

Legend:
[1] = target: Human immunodeficiency virus type 1 reverse transcriptase (Human immunodeficiency virus 1, UniProt Q72547); experiment: Tested for inhibitory concentration on HIV-1 Reverse transcriptase in the presence of poly(c)-oligo-(dG)
Summary of the method: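 Recombinant HIV-1 RT purified from yeast, 20-50 nM. Reaction at 37 °C for 10 min in 50 mM Tris-HCl pH 8.0, 5 mM MgCl2, 4 mM DTT, 80 mM KCl, BSA, 0.48 A260 units/mL poly(C)-oligo(dG) (5:1), 2 µM dGTP plus [3H]dGTP. Stopped with cold 10% TCA plus 0.1 M pyrophosphate; precipitates filtered, scintillation counted. Compounds dissolved in DMSO.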

CEM-SS [2] = experiment: Tested for inhibitory concentration on HIV-I Lai wild type in CEM-SS cell line; assay type: functional, cell-based; details: Homo sapiens
Summary of the method: (§1)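 CEM-SS lymphocytic cells infected with 100 TCID50 of HIV-1 LAI, or of the nevirapine-resistant N119 strain carrying an RT codon 181 mutation. Virus adsorbed 30 min, unbound virus removed by two washes, then cells cultured 5 days with serial compound dilutions. Read-out: RT activity of particles released into the supernatant. IC50 from a computer median effect plot of dose-effect data.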

CEM-SS [3] = experiment: Tested for cytotoxic concentration on HIV-I Lai wild type in CEM-SS cell line; assay type: functional; details: Homo sapiens
Summary of the method: (§2)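 CEM-SS cells, uninfected, cultured 5 days with compound. Compounds were taken from a DMSO solution at 10^-2 M (10^-3 M or lower if insoluble), diluted 1:100 in medium, then serially diluted in medium.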

[4] = system: Human immunodeficiency virus 1; experiment: Selectivity index is the ratio of CC50 to IC50; assay type: functional
[5] = system: Human immunodeficiency virus 1; experiment: Inhibitory concentration against HIV-1 AZTres.; assay type: functional, organism-based
Summary of the method: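 AZT-resistant HIV-1 isolate A018 G910-6 tested in cell culture; virus production measured as RT activity of particles released into the culture supernatant.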

[6] = system: Human immunodeficiency virus 1; experiment: Tested for inhibitory concentration on HIV-I nevirapine resistant strain.; assay type: functional, organism-based; summary of the method: as §1
[7] = Inhibitory concentration against HIV-2 D 194; assay type: functional
Summary of the method: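 Cell-based antiviral assay against this HIV-2 isolate. Compounds were dissolved in DMSO as 10^-2 M stocks, or 10^-3 M or lower when insoluble, diluted 1% in culture medium, then serially diluted in medium. Virus production was read as reverse transcriptase activity of particles released into the culture supernatant. IC50 was taken from a median-effect plot of the dose-effect data.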

[8] = Cytotoxicity against PBMC cells infected with HIV-1 IIIB strain; assay type: functional; details: Human immunodeficiency virus 1, PBMC
MT4 [9] = experiment: Cytotoxicity against MT-4 cells infected with HIV-1 AZTres; assay type: functional; details: Homo sapiens
MT4 [10] = experiment: Cytotoxicity against MT-4 cells infected with HIV-1 IIIB strain; assay type: functional; details: Homo sapiens
[11] = Cytotoxicity against PBMC cells infected with HIV-2 D 194; assay type: functional; details: Human immunodeficiency virus 2, PBMC
[12] = Cytotoxicity against Macrophages infected with HIV-1 Bal/Mono; assay type: functional; details: Human immunodeficiency virus 1
[13] = system: Human immunodeficiency virus 1; experiment: Inhibitory concentration against HIV-1 Bal/Mono; assay type: functional, organism-based
Summary of the method: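 Macrophage-tropic HIV-1 Bal in monocyte-derived macrophages kept serum-free in AIM V medium with 100 U/mL GM-CSF. Virus output measured as supernatant particle-associated RT activity.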

[14] = system: Human immunodeficiency virus 1; experiment: Tested for cytotoxic concentration on HIV-I nevirapine resistant strain.; assay type: functional; summary of the method: as §2
[15] = system: Human immunodeficiency virus 1; experiment: Selectivity index is the ratio of CC50 to IC50 against HIV-1 nevirapine resistant strain; assay type: functional
[16] = system: Human immunodeficiency virus 1; experiment: Inhibitory concentration against HIV-1 IIIB strain; assay type: functional, organism-based
Summary of the method: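 MT4 cells infected with HIV-1 IIIB; antiviral effect read as protection from virus-induced cytopathogenicity by MTT. Compounds taken from DMSO stock, diluted in culture medium.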

SMILES	pIC50 (CEM-SS [2])	CC50 (CEM-SS [3]) [µM]	SI [4]	other results
Cc1c(Sc2ccccc2)n(COCc2ccccc2)c(=O)[nH]c1=O	–	–	–	pIC50 [1]: 6.52
CCc1c(C)nc(O)c(N)c1Cc1ccccc1	6.14	> 100	>136	–
CCc1c(C)nc(OC)c(NC(=O)C(C)(C)C)c1C(C)(O)c1cc(C)cc(C)c1 (centres undefined)	< 5.00	> 10	–	–
CCc1c(C)[nH]c(=O)c(NC=O)c1Cc1cc(C)cc(C)c1	8.52	> 10	>3333	pIC50 [5]: 7.15; pIC50 [6]: 5.54; pIC50 [7]: < 5.00; pIC50 [1]: 6.70; CC50 [8]: > 10 µM; CC50 (MT4 [9]): > 10 µM; CC50 (MT4 [10]): > 10 µM; CC50 [11]: > 10 µM; CC50 [12]: > 10 µM; pIC50 [13]: 7.68; CC50 [14]: > 10 µM; SI [15]: >3
CCC(=O)Nc1c(Cc2cc(C)cc(C)c2)c(CC)c(C)[nH]c1=O	5.34	> 10	>2	–
CCc1cc(N)c(O)nc1C	4.52	> 100	>3	–
CC(C)=CCN1Cc2cc(Cl)cc3[nH]c(=S)n(c23)C[C@@H]1C	–	–	–	pIC50 [6]: < 5.00; CC50 [14]: > 10 µM
CCc1c(C)[nH]c(=O)c(NC(C)=O)c1Cc1cc(C)cc(C)c1	7.00	> 10	>100	pIC50 [5]: 6.36; pIC50 [6]: < 5.00; pIC50 [7]: < 5.00; CC50 [8]: > 10 µM; CC50 (MT4 [9]): > 10 µM; CC50 (MT4 [10]): > 10 µM; CC50 [11]: > 10 µM; CC50 [12]: > 10 µM; pIC50 [13]: 6.70; CC50 [14]: > 10 µM
CCc1c(C)nc(O)c(NC(=O)CNC(=O)OC(C)(C)C)c1Cc1cc(C)cc(C)c1	5.17	86	12	–
CCc1c(C)nc(O)c(NC(=O)C(C)(C)C)c1C(C)(O)c1cc(C)cc(C)c1 (centres undefined)	4.92	> 100	>8	–
CCc1c(C)nc(OC)c(NC(C)=O)c1C(C)(OC(C)=O)c1cc(C)cc(C)c1 (centres undefined)	5.60	> 10	>4	–
CCc1c(C)[nH]c(=O)c(N(C)C)c1Cc1cc(C)cc(C)c1	9.70	> 1	>5000	pIC50 [5]: 9.70; pIC50 [6]: 7.40; pIC50 [7]: < 6.00; pIC50 [1]: 7.70; CC50 [8]: > 1 µM; CC50 (MT4 [9]): > 1 µM; CC50 (MT4 [10]): > 1 µM; CC50 [11]: > 1 µM; CC50 [12]: > 1 µM; pIC50 [13]: 11.40; pIC50 [16]: 8.62 and 9.24; CC50 [14]: > 1 µM; SI [15]: >25
CCC(=O)Nc1c(O)ncc(C)c1Sc1cc(C)cc(C)c1	4.38	–	>2	–
CCOC(=O)Nc1c(O)ncc(C)c1Sc1cc(C)cc(C)c1	5.12	–	>13	–
CCOCn1c(Cc2cc(C)cc(C)c2)c(CC)c(=O)[nH]c1=O	8.80	207	130000	–
CCc1c(C)nc(O)c(NCc2cc(C)c(C)cc2OC)c1Cc1cc(C)cc(C)c1	6.00	> 1	–	–
Cc1cn([C@H]2C[C@H](N=[N+]=[N-])[C@@H](CO)O2)c(=O)[nH]c1=O [ZIDOVUDINE]	8.52	–	>33333	–

SMILES	pIC50 (CEM-SS [2])	CC50 (CEM-SS [3]) [µM]	SI [4]	other results
CCc1c(C)nc(OC)c(NC(=O)C(C)(C)C)c1Cc1ccccc1	< 6.00	> 1	–	–
Cc1cc(C)cc(Sc2c(C)cnc(O)c2NC=O)c1	5.18	–	>15	–
CCc1c(C)nc(O)c(N)c1C(O)c1cc(C)cc(C)c1 (centres undefined)	6.00	> 10	>10	pIC50 [5]: 6.38; pIC50 [6]: 5.35; pIC50 [7]: < 5.00; CC50 [8]: > 10 µM; CC50 (MT4 [9]): > 10 µM; CC50 (MT4 [10]): 10 µM; CC50 [11]: > 10 µM; CC50 [12]: > 10 µM; pIC50 [13]: 6.74; pIC50 [16]: 5.47 and 6.16; CC50 [14]: > 10 µM; SI [15]: >2
CCc1c(C)[nH]c(=O)c(NC)c1Cc1cc(C)cc(C)c1	7.52	> 10	>333	pIC50 [5]: 7.12; pIC50 [6]: 5.77; pIC50 [7]: < 5.00; CC50 [8]: > 10 µM; CC50 (MT4 [9]): > 10 µM; CC50 (MT4 [10]): > 10 µM; CC50 [11]: > 10 µM; CC50 [12]: > 10 µM; pIC50 [13]: 6.14; CC50 [14]: > 10 µM; SI [15]: >5.5 and >10
CCc1c(C)nc(OC)c(NC(=O)C(C)(C)C)c1C(OC(C)=O)c1cc(C)cc(C)c1 (centres undefined)	5.00	> 10	>1	–
CCc1c(C)nc(OC)c(NC(=O)C(C)(C)C)c1C(O)c1cc(C)cc(C)c1 (centres undefined)	< 6.00	> 1	–	–
CCc1cc(NC(=O)C(C)(C)C)c(OC)nc1C	< 4.00	> 100	–	–
CCc1cc(NCc2cc(C)c(C)cc2OC)c(O)nc1C	8.10	–	–	–
CCc1c(C)nc(OC)c2c1C(c1cc(C)cc(C)c1)OC(O)(C(C)(C)C)N2 (centres undefined)	5.38	> 10	>2	–
CCc1c(C)nc(O)c(NC(C)=O)c1Sc1cc(C)cc(C)c1	7.30	–	1600	–
CCc1c(C)nc(O)c([N+](=O)[O-])c1Sc1cc(C)cc(C)c1	–	–	–	pIC50 [6]: 6.59
CCc1c(C)nc(O)c(N)c1C(=O)c1cc(C)cc(C)c1	8.22	> 10	>1666	pIC50 [5]: 7.60; pIC50 [6]: 5.89; pIC50 [7]: < 5.00; pIC50 [1]: 7.00; CC50 [8]: > 10 µM; CC50 (MT4 [9]): > 10 µM; CC50 (MT4 [10]): > 10 µM; CC50 [11]: > 10 µM; CC50 [12]: > 10 µM; pIC50 [13]: 7.77; pIC50 [16]: 7.07 and 7.70; CC50 [14]: > 10 µM; SI [15]: >7
CCOCn1c(Cc2cc(C)cc(C)c2)c(C(C)C)c(=O)[nH]c1=O	9.22	43	72000	–
CCc1c(C)nc(OC)c(NC(=O)C(C)(C)C)c1Cc1cc(C)cc(C)c1	< 4.00	> 100	–	–
CCc1c(C)nc(OC)c2c1C(c1cc(C)cc(C)c1)OC(C(C)(C)C)=N2 (centres undefined)	< 5.00	> 10	–	–
CCc1c(C)nc(O)c(NC(=O)CN)c1Cc1cc(C)cc(C)c1	7.74	> 100	>5555	–
CCOC(=O)Nc1c(O)nc(C)c(CC)c1Cc1cc(C)cc(C)c1	6.34	> 10	>21	–
